Data reported in ChEMBL document CHEMBL3352220, “Design, synthesis, anticancer activity and docking studies of novel 4-morpholino-7,8-dihydro-5H-thiopyrano[4,3-d]pyrimidine derivatives as mTOR inhibitors” (Bioorg Med Chem, 2014).
Blank lines part the entries; values can stand above or below the compound they belong to.

How the values were obtained:
[1] = biological target: T1, Serine/threonine-protein kinase mTOR (Homo sapiens, UniProt P42345); assay: Inhibition of mTOR kinase (unknown origin) after 1 hr by TR-FRET assay
[2] = Cytotoxicity against human PC3 cells after 72 hrs by MTT assay; type: functional, cell-based; conditions: PC-3, 72 h
Method in brief: (§1)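 Cells grown in MEM with 10% FBS; ~4 × 10³ cells/well plated and held 24 h at 37 °C, 5% CO2. Compounds added at indicated final concentrations for 72 h. MTT added, 4 h at 37 °C; formazan dissolved in DMSO, absorbance read at 492 nm against 630 nm reference. Tested three times per cell line; inhibition rates or IC50 averaged from two determinations.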

[3] = biological target: Phosphatidylinositol 4,5-bisphosphate 3-kinase catalytic subunit alpha isoform (Homo sapiens) (UniProt P42336); assay: Inhibition of PI3K-alpha (unknown origin) using l-alpha-phosphatidylinositol as substrate at 10 uM after 60 mins by luminescence assay
[4] = Cytotoxicity against human H460 cells after 72 hrs by MTT assay; type: functional, cell-based; conditions: NCI-H460, 72 h; method in brief: as §1
[5] = biological target: T1, Serine/threonine-protein kinase mTOR; assay: Selectivity ratio of BMCL-200908069-1 IC50 to compound IC50 for mTOR kinase (unknown origin)
PC-3 = assay: Selectivity ratio of BMCL-200908069-1 IC50 to compound IC50 for human PC3 cells; type: functional
[6] = Selectivity ratio of BMCL-200908069-1 IC50 to compound IC50 for human H460 cells; type: functional

Sequence of Phosphatidylinositol 4,5-bisphosphate 3-kinase catalytic subunit alpha isoform (Homo sapiens) (P42336 whole entry, canonical isoform): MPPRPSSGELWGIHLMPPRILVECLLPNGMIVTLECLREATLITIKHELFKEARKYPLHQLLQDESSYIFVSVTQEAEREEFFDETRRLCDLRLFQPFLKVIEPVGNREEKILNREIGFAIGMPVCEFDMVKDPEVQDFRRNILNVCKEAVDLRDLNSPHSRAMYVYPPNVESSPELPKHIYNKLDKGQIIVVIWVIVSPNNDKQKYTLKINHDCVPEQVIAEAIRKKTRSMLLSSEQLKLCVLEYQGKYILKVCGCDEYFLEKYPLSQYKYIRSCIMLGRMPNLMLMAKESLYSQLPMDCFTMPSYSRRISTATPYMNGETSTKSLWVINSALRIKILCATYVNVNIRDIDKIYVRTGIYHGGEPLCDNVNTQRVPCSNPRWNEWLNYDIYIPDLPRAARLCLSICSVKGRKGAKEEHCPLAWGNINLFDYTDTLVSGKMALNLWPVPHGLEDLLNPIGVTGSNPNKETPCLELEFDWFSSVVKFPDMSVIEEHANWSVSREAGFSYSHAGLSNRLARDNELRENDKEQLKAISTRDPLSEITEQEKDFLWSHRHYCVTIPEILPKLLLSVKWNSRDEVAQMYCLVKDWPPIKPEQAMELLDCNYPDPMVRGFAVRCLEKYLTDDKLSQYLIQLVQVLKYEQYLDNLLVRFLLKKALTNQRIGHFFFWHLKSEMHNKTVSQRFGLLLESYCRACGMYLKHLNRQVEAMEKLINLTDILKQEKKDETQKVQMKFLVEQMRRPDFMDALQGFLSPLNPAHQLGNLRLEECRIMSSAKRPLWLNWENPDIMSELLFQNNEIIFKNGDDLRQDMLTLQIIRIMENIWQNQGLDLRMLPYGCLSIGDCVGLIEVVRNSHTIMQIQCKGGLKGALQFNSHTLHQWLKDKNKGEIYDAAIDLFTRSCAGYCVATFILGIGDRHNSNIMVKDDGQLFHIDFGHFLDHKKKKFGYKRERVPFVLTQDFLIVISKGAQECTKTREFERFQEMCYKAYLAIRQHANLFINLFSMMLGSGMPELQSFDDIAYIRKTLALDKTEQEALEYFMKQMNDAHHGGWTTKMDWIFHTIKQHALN

SMILES: Oc1c(Br)cc(/C=N/Nc2nc3c(c(N4CCOCC4)n2)CSCC3)cc1Br
IC50 [1]: 2.67 µM
IC50 [2]: > 20 µM
inhibition [3]: 21.6%

SMILES: COc1cc(/C=N/Nc2nc3c(c(N4CCOCC4)n2)CS(=O)(=O)CC3)cc(OC)c1O
IC50 [1]: 2.2 µM
IC50 [2]: > 20 µM
inhibition [3]: 6.2%

SMILES: O=S1(=O)CCc2nc(N/N=C/c3cc(Br)c(O)c(Br)c3)nc(N3CCOCC3)c2C1
IC50 [1]: 6.93 µM
IC50 [2]: > 20 µM
inhibition [3]: 24.9%

These reach a lower IC50 [1]. Values come first.

IC50 [1]: 0.8 µM
Ratio IC50 [5]: 1.71
inhibition [3]: 12%
SMILES: COc1cc(/C=N/Nc2nc3c(c(N4CCOCC4)n2)CSCC3)cc(OC)c1O
IC50 [4]: 7.43 µM
IC50 [2]: 11.9 µM
Ratio IC50 (PC-3): 1.37
Ratio IC50 [6]: 1.28

IC50 [1]: 1.37 µM
SMILES: COc1cc(/C=N/Nc2nc(N3CCOCC3)nc(N3CCOCC3)n2)cc(OC)c1O
IC50 [4]: 9.52 µM
IC50 [2]: 16.3 µM

IC50 [1]: 1.94 µM
inhibition [3]: 18.8%
SMILES: Oc1ccc(/C=N/Nc2nc3c(c(N4CCOCC4)n2)CSCC3)cc1Br
IC50 [4]: 10.8 µM
IC50 [2]: 14.4 µM
